# Screening data (PubChem)
# This is a sample that favours compounds with a hit; in the whole collection about 1.2% have one here.
# Diaph inh CS – inhibits diaphorase or chemically oxidizes, flagging diaphorase assay artifacts | diaphorase resazurin-to-resorufin fluorescence, NADH, 16 min; bacterial (C. kluyveri) enzyme, not human | inhibition, % at 20 µM | 190,000 tested, 0.69% active;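 active = primary screen inhibition at 20 µM above a set limit, cut at about 50% in these data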;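 note: plate controls were DMSO with full reaction for no effect and wells lacking NADH for full effect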
#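 Benchmarks: positive control wells lacking NADH, neutral wells with DMSO only. System: bacterial diaphorase enzyme (C. kluyveri). Input: 0.14 U/mL diaphorase, enzyme working solution. Detection: resorufin fluorescence, excitation 544 nm, emission 590 nm. Times: 16-min room-temperature incubation before reading.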
# TbHK1 inh – blocks Trypanosoma brucei hexokinase 1 activity. recombinant TbHK1, G6PDH-coupled NADH A340. inhibition, % at 10 µM. 220,000 tested, 0.11% active. AID 1430;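 active = inhibition of 50% or more in the single-dose primary screen; inactive = inhibition below 50%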
# PfGluPho inh – PfG6PD (Plasmodium falciparum) enzyme inhibition; PfGluPho enzyme, NADPH resazurin-diaphorase fluorescence; inhibition, % at 20 µM; 350,000 tested, 0.78% active;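 active = inhibition reaching at least a set limit at 20 µM in the primary screen, cut at about 59% in these data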;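 note: 0% = DMSO wells with substrate and 100% = DMSO wells lacking glucose-6-phosphate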
# G6PDH CS – L. mesenteroides G6PDH inhibition counter-screen; Purified L. mesenteroides G6PDH, diaphorase/resazurin coupled fluorescence, 45 min; inhibition, % at 5 µM; 200,000 tested, 0.12% active; AID 1020; in the data active = inhibition above about 50%
# HKDC1 inhibitor – blocks human hexokinase HKDC1 activity. Q2TB90. recombinant HKDC1, G6PDH/diaphorase resazurin coupled fluorescence. inhibition, % at 20 µM. 340,000 tested, 0.16% active. AID 493160;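 active = inhibition above about 35% when tested at 20 µM, limit read from the data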;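 note: plate controls were DMSO wells with enzyme for no effect and DMSO wells lacking enzyme for full effect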
# Target sequence (Q2TB90 whole entry, looked up): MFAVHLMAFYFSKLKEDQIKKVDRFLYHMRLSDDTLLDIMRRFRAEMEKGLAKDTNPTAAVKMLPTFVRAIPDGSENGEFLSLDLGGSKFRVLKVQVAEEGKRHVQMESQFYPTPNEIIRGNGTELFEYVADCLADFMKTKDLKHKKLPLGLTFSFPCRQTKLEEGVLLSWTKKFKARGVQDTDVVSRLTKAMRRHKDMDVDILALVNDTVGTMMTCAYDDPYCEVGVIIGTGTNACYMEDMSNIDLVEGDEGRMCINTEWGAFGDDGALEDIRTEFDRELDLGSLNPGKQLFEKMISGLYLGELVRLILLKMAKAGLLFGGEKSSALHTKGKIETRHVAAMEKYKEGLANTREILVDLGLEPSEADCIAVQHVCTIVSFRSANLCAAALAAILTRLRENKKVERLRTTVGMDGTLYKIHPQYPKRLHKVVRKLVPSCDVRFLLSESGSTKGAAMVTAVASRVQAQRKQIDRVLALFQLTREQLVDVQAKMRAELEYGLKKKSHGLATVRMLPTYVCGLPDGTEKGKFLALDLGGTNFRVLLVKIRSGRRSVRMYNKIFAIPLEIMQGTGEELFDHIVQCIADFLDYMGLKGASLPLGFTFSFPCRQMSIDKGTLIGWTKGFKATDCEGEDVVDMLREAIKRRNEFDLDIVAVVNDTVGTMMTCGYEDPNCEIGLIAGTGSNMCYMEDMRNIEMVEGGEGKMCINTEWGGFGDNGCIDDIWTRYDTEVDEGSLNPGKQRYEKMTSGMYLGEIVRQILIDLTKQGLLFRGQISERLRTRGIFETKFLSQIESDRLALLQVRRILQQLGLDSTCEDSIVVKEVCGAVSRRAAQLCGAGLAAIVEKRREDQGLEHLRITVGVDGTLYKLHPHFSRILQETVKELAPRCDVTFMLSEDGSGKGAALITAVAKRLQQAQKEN
#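 test system = in-house recombinant HK5 (HKDC1) enzyme | amount = HKDC1 at 5 µg/mL | control set = DMSO-enzyme wells negative, buffer-substituted wells positive | compound = one dose of 20 µM, 1% DMSO | schedule = reaction time 90 min, room temperature, protected from light | technique = resorufin fluorescence at 613 nm | reagent = glucose with 1 mM ATP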
# PfGluPho conf – PfG6PD inhibition, single-dose confirmed; shares compounds with PfGluPho inh; recombinant PfGluPho, NADPH-diaphorase-resazurin fluorescence; inhibition, % at 20 µM; 2,400 tested, 34% active;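 active = inhibition of at least 50% at 20 µM in any single replicate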;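 note: 0% = DMSO with substrate and 100% = DMSO lacking glucose-6-phosphate substrate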
# Diaph ctr 10uM – inhibits diaphorase or oxidizes, flagging false PfG6PD hits | shares compounds with PfGluPho inh | diaphorase-coupled resazurin reduction, fluorescence, NADPH 10 uM | inhibition, % at 20 µM | 820 tested, 39% active;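 active = average inhibition reaching 50% or more with the compound at 20 µM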;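 note: resorufin red fluorescence formed as diaphorase reduces resazurin using NADPH; 0% = DMSO with enzyme and 100% = DMSO without enzyme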
# Diaphorase 30uM – diaphorase inhibition or oxidation at 30 uM NADPH | AID 504863 | 820 tested, 29% active | Diaphorase/resazurin coupled assay, resorufin fluorescence | inhibition, % at 20 µM | shares compounds with PfGluPho inh;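 active = inhibition averaging 50% or more, tested at 20 µM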;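 note: 0% = DMSO with enzyme and 100% = DMSO wells lacking diaphorase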
# The depositor's hits bear a star; · = no result shown.
SMILES,Diaph inh CS,TbHK1 inh,PfGluPho inh,G6PDH CS,HKDC1 inhibitor,PfGluPho conf,others
COCCN(C(=S)Nc1c(C)cccc1C)C(C)c1cccnc1 (stereo not drawn),15,2,-1,10,1,·,
COc1cc(C2Nc3ccc4ncccc4c3C3=C2C(=O)CCC3)cc(OC)c1O (stereo not drawn),44,-14,69*,50*,15,29,
O=C(/C=C\c1ccc(-c2ccccc2)o1)c1ccccc1,17,5,74*,-13,12,-8,
O=C1C(c2ccccc2)=[N+]([O-])c2ccccc21,·,·,61*,·,25,12,
CCOC(=O)c1[nH]c2ccccc2c1N=CN(C)C,·,-13,-4,·,-8,·,
Cc1ccc(/C=C/C(=O)Nc2sc(C)c(C)c2C(=O)OC(C)C)o1,0,31,60*,0,-4,3,
CCOC(=O)C(C)Sc1nc(-c2cccs2)ccc1C#N (stereo not drawn),8,-20,78*,8,-1,2,
COc1cccc(C(=O)Nc2nnc(S(=O)(=O)N3CCCC3)s2)c1,·,·,93*,·,0,71*,Diaph ctr 10uM=58*;Diaphorase 30uM=51*
Cc1cc(C)c(SSc2nnnn2-c2ccccc2)c(C)c1,·,·,113*,·,·,40,
CCCCN(C(=O)c1cc2c(s1)CCCCC2)c1c(N)n(CC(C)C)c(=O)[nH]c1=O,·,·,-11,·,-6,·,
COc1cc(/C=N/O)cc(Br)c1OCc1ccc(Cl)cc1,31,1,81*,8,7,11,
COc1ccccc1/C=N/NC(=O)CC(=O)NCc1ccccc1,-9,-14,105*,4,-4,86*,Diaph ctr 10uM=93*;Diaphorase 30uM=82*
O=C(CNC(=O)c1cccc(F)c1)N/N=C/c1ccc(O)c([N+](=O)[O-])c1,12,-16,-6,-12,10,·,
O=C(Nc1nccc(-c2cccs2)n1)c1ccccc1Cl,-4,-5,142*,-1,6,110*,Diaph ctr 10uM=102*;Diaphorase 30uM=81*
Nc1ccn([C@@H]2O[C@H](CNCc3cccc(OC4CCCC4)c3)[C@@H](O)[C@H]2O)c(=O)n1,·,·,7,·,·,·,
COc1cc(CNc2ccc3[nH]c(=O)[nH]c3c2)ccc1OCc1ccccc1,·,·,65*,·,10,50*,Diaph ctr 10uM=0;Diaphorase 30uM=1
O=C(COC(=O)C1CC(=O)N(c2ccccc2)C1)c1ccccc1 (stereo not drawn),16,-1,-2,4,-6,·,
N#CC1(NC(=O)CN2c3cccc4cccc(c34)S2(=O)=O)CCCCC1,·,·,0,·,2,·,
COc1ccc(CNC(=O)CN(C(=O)c2csnn2)c2ccc(F)cc2)cc1,·,·,-7,·,2,·,
Cc1ccccc1CS(=O)(=O)CC(O)CN1CCCC1=O (stereo not drawn),·,·,7,·,-5,·,
Nc1ccc2c(c1)C(=O)C(=O)c1ccccc1-2,28,1,108*,58*,2,89*,Diaph ctr 10uM=77*;Diaphorase 30uM=90*
CC1(C)N=C(N)N=C(N)N1c1ccc(CCCCc2ccccc2)cc1,·,·,10,·,·,·,
Cc1ccc(/C=C/C(=O)Nc2ccc(Oc3ccccc3)cc2)o1,25,-15,61*,-8,3,26,
O=C(O)c1cccc(Cl)n1,·,9,12,·,-4,·,
COc1cc(CNc2ccc3[nH]c(=O)[nH]c3c2)ccc1OCc1ccc(Cl)cc1,·,·,63*,·,15,37,
O=C(Nc1nnc(COc2ccc(Cl)cc2)s1)c1ccco1,9,0,66*,7,-13,36,
O=C(O)c1cccc(N2C(=O)c3cc([N+](=O)[O-])cc4cc([N+](=O)[O-])cc(c34)C2=O)c1,·,·,52,·,19,·,
